In ChEMBL document CHEMBL4145585, “Structures and Activities of Tiahuramides A-C, Cyclic Depsipeptides from a Tahitian Collection of the Marine Cyanobacterium Lyngbya majuscula” (J Nat Prod, 2018):
Converted amounts (≈) assume the structure as drawn. The source made the active and inactive calls. The calls are words filed in the database; no cut-off is given here.

What was measured:
Aeromonas salmonicida = test: Antimicrobial activity against Aeromonas salmonicida subsp. salmonicida CIP 103209T after 24 hrs by broth micro dilution assay; assay type: functional
Summary of the method: (§1)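 Compounds were in DMSO (at most 5% of total volume) and were incubated with the strain in PB medium in 96-well plates at 37 °C for 24 h with stirring. Growth was read as optical density at 630 nm. Runs were in triplicate and averaged. Wells without growth were plated on rich solid medium to tell bacteriostatic from bactericidal action.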

Vibrio anguillarum = test: Antimicrobial activity against Vibrio anguillarum CIP 63.36T after 24 hrs by broth micro dilution assay; assay type: functional; summary of the method: as §1
Shewanella baltica = test: Antimicrobial activity against Shewanella baltica CIP 105850T after 24 hrs by broth micro dilution assay; assay type: functional; summary of the method: as §1
Escherichia coli = test: Antimicrobial activity against Escherichia coli CIP 54.8 after 24 hrs by broth micro dilution assay; assay type: functional; conditions: CIP 54.8, 24 h; summary of the method: as §1
Micrococcus luteus = test: Antimicrobial activity against Micrococcus luteus CIP A270 after 24 hrs by broth micro dilution assay; assay type: functional; conditions: CIP A270, 24 h; summary of the method: as §1
Paracentrotus lividus [1] = test: Antiproliferative activity against Paracentrotus lividus eggs assessed as inhibition of first cell division measured 75 mins post fertilization by inverted microscopy; conditions: 1.25 h
SH-SY5Y [2] = test: Cytotoxicity against human SH-SY5Y cells assessed as decrease in cell viability at 0.001 to 100 uM after 24 hrs by MTT assay; assay type: functional, cell-based
Summary of the method: (§2)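 SH-SY5Y cells were grown in DMEM/F-12 with 10% FBS at 37 °C in 5% CO2. Cells were seeded at 5 × 10^4 per well one day ahead, then treated at 0.001–100 μM for 24 h. MTT at 500 μg/mL was added for 1 h at 37 °C, cells were lysed with 5% SDS, and absorbance was read at 595 nm. The saponin death control was subtracted, and IC50 came from a log(inhibitor)–response fit.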

SH-SY5Y [3] = test: Cytotoxicity against human SH-SY5Y cells assessed as decrease in cell viability after 24 hrs by MTT assay; assay type: functional, cell-based; summary of the method: as §2
SH-SY5Y [4] = test: Induction of cell death in human SH-SY5Y cells at 15 uM pretreated with caspase inhibitor ZVAD-FMK for 24 hrs followed by compound addition measured after 6 hrs by MTT assay; assay type: functional, cell-based
Summary of the method: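 SH-SY5Y cells were seeded as for MTT and preincubated with 40 μM Z-VAD-FMK for 24 h. Compound was then added (5, 10, 15 μM) for 6 h, and viability was read by MTT as % of untreated cells. Staurosporine (0.5 μM) was the apoptosis control. Data are mean ± SEM of three independent experiments in triplicate, with Student's t test.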

SH-SY5Y [5] = test: Induction of apoptosis in human SH-SY5Y cells at 6 uM after 6 hrs by Annexin V-FITC/PI staining based flow cytometry; assay type: functional
Summary of the method: (§3)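 SH-SY5Y cells were seeded at 1 × 10^6 per well and treated 6 h at 6 μM. Cells were washed in PBS and stained with annexin V–FITC and propidium iodide for 15 min. 10 000 events were analysed by imaging flow cytometry and classed as viable, apoptotic, late apoptotic or necrotic. Staurosporine (1 μM) was the death control. Data are mean ± SEM of three experiments, with Student's t test.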

SH-SY5Y [6] = test: Induction of apoptosis in human SH-SY5Y cells assessed as necrotic cells at 6 uM after 6 hrs by Annexin V-FITC/PI staining based flow cytometry; assay type: functional; summary of the method: as §3
SH-SY5Y [7] = test: Induction of apoptosis in human SH-SY5Y cells at 1 uM after 6 hrs by Annexin V-FITC/PI staining based flow cytometry; assay type: functional, cell-based
Summary of the method: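 SH-SY5Y cells in DMEM/F-12 with 10% FBS at 37 °C, 5% CO2, seeded at 1 × 10^6 cells per well and exposed 6 h. They were then washed in PBS, stained 15 min with annexin V–FITC plus propidium iodide in binding buffer, and 10 000 events were read by imaging flow cytometry. Cells were classed as viable, apoptotic, late apoptotic or necrotic. Three independent experiments; mean ± SEM; Student's t test vs untreated cells.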

Paracentrotus lividus [8] = test: Antiproliferative activity against Paracentrotus lividus eggs assessed as inhibition of first cell division at 2 uM measured 75 mins post fertilization by inverted microscopy relative to control; assay type: functional; conditions: 1.25 h
Summary of the method: (§4)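 Paracentrotus lividus gametes were collected after acetylcholine injection into the coelomic cavity. Fertilized eggs were incubated with compound at 0–30 μM in 96-well microplates. Dividing eggs were scored under an inverted microscope at 75 min post-fertilization, when control eggs had completed first cleavage. The percentage of dividing eggs was recorded.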

Paracentrotus lividus [9] = test: Antiproliferative activity against Paracentrotus lividus eggs assessed as inhibition of first cell division at 4 uM measured 75 mins post fertilization by inverted microscopy relative to control; assay type: functional; conditions: 1.25 h; summary of the method: as §4
Paracentrotus lividus [10] = test: Antiproliferative activity against Paracentrotus lividus eggs assessed as cells divided with formation of extracellular cytoplasmic granules at 5 uM measured 80 mins post fertilization by reversed optical microscopy; assay type: functional
Summary of the method: (§5)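 P. lividus fertilized eggs were kept with 5 μM compound, with controls in seawater containing 1% MeOH. Morphology was scored under a reversed optical microscope (20×) at 80 min, 120 min and 18 h post-fertilization. The percentage of each typical phenotype was recorded.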

Paracentrotus lividus [11] = test: Antiproliferative activity against Paracentrotus lividus eggs assessed as inhibition of cell division at 5 uM measured 80 mins post fertilization by reversed optical microscopy; assay type: functional, organism-based; summary of the method: as §5
Paracentrotus lividus [12] = test: Induction of morphological changes in Paracentrotus lividus eggs assessed as granulations of plasmic membrane at 5 uM measured 80 to 120 mins post fertilization by reversed optical microscopy; assay type: functional, organism-based; summary of the method: as §5
Paracentrotus lividus [13] = test: Inhibition of cell division in Paracentrotus lividus eggs assessed as reduction in reaching mesenchymal blastula stage at 5 uM measured 18 hrs post fertilization by reversed optical microscopy; assay type: functional, organism-based; summary of the method: as §5
Paracentrotus lividus [14] = test: Induction of morphological changes in Paracentrotus lividus eggs assessed as membrane blebbing at 5 uM measured 80 to 120 mins post fertilization by reversed optical microscopy; assay type: functional, organism-based; summary of the method: as §5
Paracentrotus lividus [15] = test: Induction of DNA fragmentation in Paracentrotus lividus eggs at 5 uM measured 60 mins post fertilization by TUNEL based fluorescence assay; assay type: functional, organism-based
Summary of the method: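 P. lividus eggs were treated with 5 μM compound. Before first division (60 min post-fertilization), fluorescent TUNEL labelling of 3′-OH DNA ends was done. DNase-treated eggs served as positive control and untreated eggs as negative control.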

Paracentrotus lividus [16] = test: Cell cycle arrest in Paracentrotus lividus eggs assessed as dispersion of condensed DNA in nucleus at 5 uM measured 60 mins post fertilization by DAPI staining staining based assay; assay type: functional, organism-based
Summary of the method: (§6)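 Fertilized P. lividus eggs were treated with 5 μM compound and stained with DAPI to show nuclear DNA at 30 and 60 min post-fertilization. Chromatin state was compared with untreated control eggs.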

Paracentrotus lividus [17] = test: Induction of apoptosis in Paracentrotus lividus eggs assessed as DNA condensation at 5 uM measured 30 mins post fertilization by DAPI staining staining based assay; assay type: functional, organism-based; summary of the method: as §6
Paracentrotus lividus [18] = test: Induction of apoptosis in Paracentrotus lividus eggs assessed as DNA localization at nuclear periphery at 5 uM measured 30 mins post fertilization by DAPI staining staining based assay; assay type: functional, organism-based; summary of the method: as §6

SMILES	MIC (Aeromonas salmonicida) [µM]	MIC (Vibrio anguillarum) [µM]	MIC (Shewanella baltica) [µM]	MIC (Escherichia coli) [µM]	MIC (Micrococcus luteus) [µM]	IC50 (Paracentrotus lividus [1]) [µM]	IC50 (SH-SY5Y [3]) [µM]	further results
C#CCCC[C@H]1OC(=O)[C@H]([C@@H](C)CC)N(C)C(=O)[C@@H]2CCCN2C(=O)[C@H](Cc2ccccc2)OC(=O)[C@H](C(C)C)N(C)C(=O)[C@H](C(C)C)NC(=O)[C@H]1C	27 (≈ 19.9 µg/mL)	33 (≈ 24.3 µg/mL)	> 50	35 (≈ 25.8 µg/mL)	47 (≈ 34.6 µg/mL)	11	–	Activity (SH-SY5Y [2]): inactive
CCCCC[C@H]1OC(=O)[C@H]([C@@H](C)CC)N(C)C(=O)[C@@H]2CCCN2C(=O)[C@H](Cc2ccccc2)OC(=O)[C@H](C(C)C)N(C)C(=O)[C@H](C(C)C)NC(=O)[C@H]1C	6.7 to 7 (≈ 4.96 to 5.19 µg/mL)	7 to 7.4 (≈ 5.19 to 5.48 µg/mL)	16 (≈ 11.9 µg/mL)	14 (≈ 10.4 µg/mL)	17 (≈ 12.6 µg/mL)	7	6	Activity (SH-SY5Y [4]): Active; Activity (SH-SY5Y [5]): 7.9%; Activity (SH-SY5Y [6]): 36%
CN[C@@H]1C[C@H]2O[C@@](C)([C@@H]1OC)n1c3ccccc3c3c4c(c5c6ccccc6n2c5c31)C(=O)NC4	–	–	–	–	–	–	–	Activity (SH-SY5Y [7]): Active
C=CCCC[C@H]1OC(=O)[C@H]([C@@H](C)CC)N(C)C(=O)[C@@H]2CCCN2C(=O)[C@H](Cc2ccccc2)OC(=O)[C@H](C(C)C)N(C)C(=O)[C@H](C(C)C)NC(=O)[C@H]1C	9.4 (≈ 6.95 µg/mL)	8.5 (≈ 6.28 µg/mL)	22 (≈ 16.3 µg/mL)	12 (≈ 8.87 µg/mL)	29 (≈ 21.4 µg/mL)	3.9	14	inhibition at 2 µM (Paracentrotus lividus [8]): 10%; inhibition at 4 µM (Paracentrotus lividus [9]): 60%; Activity (Paracentrotus lividus [10]): 8%; inhibition (Paracentrotus lividus [11]): Active; Activity (Paracentrotus lividus [12]): Active; inhibition (Paracentrotus lividus [13]): Active; Activity (Paracentrotus lividus [14]): Active; Activity (Paracentrotus lividus [15]): Active; Activity (Paracentrotus lividus [16]): Active; Activity (Paracentrotus lividus [17]): Active; Activity (Paracentrotus lividus [18]): Active
